Results reported in ChEMBL document CHEMBL1135528, “Monocyclic human tachykinin NK-2 receptor antagonists as evolution of a potent bicyclic antagonist: QSAR and site-directed mutagenesis studies” (J Med Chem, 2002).
Substitutions are numbered along the chain they refer to. Each block holds one molecule with its values, some of them ahead of it. Active and inactive are the calls of the source. The calls are words filed in the database; no cut-off is given here. *1 amine or outer side, *2 acyl side, *3 side chain or, on linkers, in order; H or OH if unused. Where a SMILES comes first, the peptide text is derived from it. Bridges are numbered along the chain shown (N, C = ends). [ ]: non-standard residue; d: D form. Suc = O=C(CCC(=O)[*:2])[*:1]; Dap = NC[C@H](N)C(=O)O

How the values were obtained:
[1] = target: T1, Substance-K receptor (Homo sapiens, UniProt P21452); assay: Inhibitory affinity constant (pKi) against tachykinin receptor 2 (NK-2R) using heterologous competition experiments
T1 sequence (P21452 whole entry): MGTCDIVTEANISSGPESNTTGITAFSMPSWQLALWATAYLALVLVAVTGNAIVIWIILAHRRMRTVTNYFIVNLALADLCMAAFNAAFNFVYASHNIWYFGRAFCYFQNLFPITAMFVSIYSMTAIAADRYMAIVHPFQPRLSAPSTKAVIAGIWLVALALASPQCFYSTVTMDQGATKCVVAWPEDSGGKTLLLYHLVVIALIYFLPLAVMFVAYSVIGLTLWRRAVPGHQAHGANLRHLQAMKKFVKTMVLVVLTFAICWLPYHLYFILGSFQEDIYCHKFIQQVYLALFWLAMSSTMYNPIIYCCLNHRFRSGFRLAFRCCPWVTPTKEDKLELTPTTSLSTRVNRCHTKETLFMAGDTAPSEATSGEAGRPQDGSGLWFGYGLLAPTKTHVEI
How it was run: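 Buffer was 50 mM Tris-HCl pH 7.4. Competitors ranged 0.3 pM–10 μM. Filter-bound radioactivity was counted, and pKi was obtained by fitting competition curves. Mean ± sem of duplicate experiments.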

[2] = test system: Substance-K receptor (Homo sapiens), P21452 [Y169A]
[3] = test system: Substance-K receptor (Homo sapiens), P21452 [Y107A]
[4] = test system: Substance-K receptor (Homo sapiens), P21452 [Y269F]
[5] = test system: Substance-K receptor (Homo sapiens), P21452 [F293A]
[6] = test system: Substance-K receptor (Homo sapiens), P21452 [I202F]
[7] = test system: Substance-K receptor (Homo sapiens), P21452 [F112A]
[8] = test system: T2, Substance-K receptor (Homo sapiens), P21452 [Y266F]
T2 sequence (whole entry): T1 sequence (P21452 whole entry) with Y266F

[9] = test system: Substance-K receptor (Homo sapiens), P21452 [T171A]
[10] = test system: Substance-K receptor (Homo sapiens), P21452 [H198A]
[11] = test system: Substance-K receptor (Homo sapiens), P21452 [Y206F]
[12] = test system: T3, Substance-K receptor (Homo sapiens), P21452 [W263A]
T3 sequence (whole entry): T1 sequence (P21452 whole entry) with W263A

[13] = test system: Substance-K receptor (Homo sapiens), P21452 [Y289F]
[14] = test system: Substance-K receptor (Homo sapiens), P21452 [Y289T]
[15] = test system: Substance-K receptor (Homo sapiens), P21452 [Q166A]
[16] = test system: T4, Substance-K receptor (Homo sapiens), P21452 [C167A]
T4 sequence (whole entry): T1 sequence (P21452 whole entry) with C167A

[17] = test system: Substance-K receptor (Homo sapiens), P21452 [N110A]
[18] = test system: T5, Substance-K receptor (Homo sapiens), P21452 [S170A]
T5 sequence (whole entry): T1 sequence (P21452 whole entry) with S170A

[19] = test system: Substance-K receptor (Homo sapiens), P21452 [Y269A]
Sequence of Substance-K receptor (Homo sapiens), P21452 [Y269A] (P21452 whole entry Y269A): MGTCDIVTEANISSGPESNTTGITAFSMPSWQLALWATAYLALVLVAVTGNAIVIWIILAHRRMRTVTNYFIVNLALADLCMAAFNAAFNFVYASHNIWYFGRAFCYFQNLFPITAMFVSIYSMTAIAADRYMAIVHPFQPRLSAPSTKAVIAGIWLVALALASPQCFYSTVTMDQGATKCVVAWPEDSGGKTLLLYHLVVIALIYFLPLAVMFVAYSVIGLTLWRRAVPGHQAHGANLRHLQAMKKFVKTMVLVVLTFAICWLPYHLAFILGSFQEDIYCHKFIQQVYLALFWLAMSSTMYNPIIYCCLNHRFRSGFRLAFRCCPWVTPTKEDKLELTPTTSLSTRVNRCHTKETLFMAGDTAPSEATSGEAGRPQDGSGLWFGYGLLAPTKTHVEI

Sequence of Substance-K receptor (Homo sapiens), P21452 [Y289T] (P21452 whole entry Y289T): as the sequence (P21452 whole entry Y269A) above, with A269Y, Y289T counted along it
Sequence of Substance-K receptor (Homo sapiens), P21452 [Y206F] (P21452 whole entry Y206F): as the sequence (P21452 whole entry Y269A) above, with Y206F, A269Y counted along it
Sequence of Substance-K receptor (Homo sapiens), P21452 [T171A] (P21452 whole entry T171A): as the sequence (P21452 whole entry Y269A) above, with T171A, A269Y counted along it
Sequence of Substance-K receptor (Homo sapiens), P21452 [F112A] (P21452 whole entry F112A): as the sequence (P21452 whole entry Y269A) above, with F112A, A269Y counted along it
Sequence of Substance-K receptor (Homo sapiens), P21452 [H198A] (P21452 whole entry H198A): as the sequence (P21452 whole entry Y269A) above, with H198A, A269Y counted along it
Sequence of Substance-K receptor (Homo sapiens), P21452 [Y169A] (P21452 whole entry Y169A): as the sequence (P21452 whole entry Y269A) above, with Y169A, A269Y counted along it
Sequence of Substance-K receptor (Homo sapiens), P21452 [Q166A] (P21452 whole entry Q166A): as the sequence (P21452 whole entry Y269A) above, with Q166A, A269Y counted along it
Sequence of Substance-K receptor (Homo sapiens), P21452 [Y269F] (P21452 whole entry Y269F): as the sequence (P21452 whole entry Y269A) above, with A269F counted along it
Sequence of Substance-K receptor (Homo sapiens), P21452 [Y107A] (P21452 whole entry Y107A): as the sequence (P21452 whole entry Y269A) above, with Y107A, A269Y counted along it
Sequence of Substance-K receptor (Homo sapiens), P21452 [I202F] (P21452 whole entry I202F): as the sequence (P21452 whole entry Y269A) above, with I202F, A269Y counted along it
Sequence of Substance-K receptor (Homo sapiens), P21452 [Y289F] (P21452 whole entry Y289F): as the sequence (P21452 whole entry Y269A) above, with A269Y, Y289F counted along it
Sequence of Substance-K receptor (Homo sapiens), P21452 [F293A] (P21452 whole entry F293A): as the sequence (P21452 whole entry Y269A) above, with A269Y, F293A counted along it
Sequence of Substance-K receptor (Homo sapiens), P21452 [N110A] (P21452 whole entry N110A): as the sequence (P21452 whole entry Y269A) above, with N110A, A269Y counted along it

Compound: O=C1C[C@H](N2CCOCC2)C(=O)NC[C@@H](Cc2ccccc2)NC(=O)[C@H](Cc2ccccc2)NC(=O)[C@H](Cc2c[nH]c3ccccc23)N1
Ki [1]: 0.794 nM

Compound: CSCC[C@H](NC(=O)[C@H](CC(C)C)NC(=O)CNC(=O)[C@@H](NC(=O)[C@H](Cc1ccccc1)NC(=O)[C@H](CO)NC(=O)[C@H](CC(=O)O)NC(=O)[C@@H](NC(=O)[C@H](CCCCN)NC(=O)[C@@H](N)Cc1c[nH]cn1)[C@@H](C)O)C(C)C)C(N)=O
UB [2]: inactive
KD/Ki [3]: 0.5 nM
KD/Ki [4]: 5.3 nM
KD/Ki [5]: 40 nM
KD/Ki [6]: 2.1 nM
KD/Ki [7]: 10.7 nM
KD/Ki [8]: 2.8 nM
KD/Ki [9]: 5.9 nM
UB [10]: inactive
KD/Ki [11]: 5.9 nM
UB [12]: inactive
KD/Ki [13]: 2 nM
UB [14]: inactive
KD/Ki [15]: 6.6 nM
UB [16]: inactive
UB [17]: inactive
KD/Ki [18]: 1.9 nM
UB [19]: inactive

Compound: O=C1C[C@@H](NC(=O)CN2CCOCC2)C(=O)NC[C@@H](Cc2ccccc2)NC(=O)[C@H](Cc2ccccc2)NC(=O)[C@H](Cc2c[nH]c3ccccc23)N1
Ki [1]: 0.316 nM

Compound: O=C1C[C@H](NCc2nn[nH]n2)C(=O)NC[C@@H](Cc2ccccc2)NC(=O)[C@H](Cc2ccccc2)NC(=O)[C@H](Cc2c[nH]c3ccccc23)N1
Ki [1]: 1.58 nM

Compound: O=C(N[C@H]1CCCCN(Cc2ccccc2)C(=O)[C@H](Cc2ccccc2)NC(=O)[C@H](Cc2c[nH]c3ccccc23)NC1=O)OCc1ccccc1
Ki [1]: 5.01 nM

Compound: O=C1C[C@H](NC(=O)[C@]2(O)C[C@@H](O)[C@@H](O)[C@H](O)C2)C(=O)NC[C@@H](Cc2ccccc2)NC(=O)[C@H](Cc2ccccc2)NC(=O)[C@H](Cc2c[nH]c3ccccc23)N1
Ki [1]: 6.31 nM

Compound: O=C1C[C@@H](NC(=O)CN2CCC(N3CCCCC3)CC2)C(=O)NC[C@H](Cc2ccccc2)NC(=O)[C@H](Cc2ccccc2)NC(=O)[C@H](Cc2c[nH]c3ccccc23)N1
Ki [1]: 0.398 nM

Second part, the molecule after the results:

Ki [1]: 3.16 nM
Compound: N[C@H]1CC(=O)NC[C@@H](Cc2ccccc2)NC(=O)[C@H](Cc2ccccc2)NC(=O)[C@H](Cc2c[nH]c3ccccc23)NC1=O

Ki [1]: 12.6 nM
Compound: O=C(O)CCC(=O)N[C@H]1CC(=O)N[C@@H](Cc2c[nH]c3ccccc23)C(=O)N[C@@H](Cc2ccccc2)C(=O)N[C@H](Cc2ccccc2)CNC1=O

Ki [1]: 398 nM
Compound: O=C1C[C@@H](C(=O)O)NC(=O)[C@@H](Cc2ccc(Cl)c(Cl)c2)NC(=O)[C@H](Cc2ccccc2)NC(=O)[C@H](Cc2c[nH]c3ccccc23)N1

Ki [1]: 3.98 nM
Compound: N=C(N)NCC(=O)N[C@H]1CC(=O)N[C@@H](Cc2c[nH]c3ccccc23)C(=O)N[C@@H](Cc2ccccc2)C(=O)N[C@H](Cc2ccccc2)CNC1=O

Ki [1]: 7.94 nM
Compound: NCCCC(=O)N[C@H]1CC(=O)N[C@@H](Cc2c[nH]c3ccccc23)C(=O)N[C@@H](Cc2ccccc2)C(=O)N[C@H](Cc2ccccc2)CNC1=O

Ki [1]: 3.16 nM
Compound: N[C@H]1CC(=O)N[C@@H](Cc2c[nH]c3ccccc23)C(=O)N[C@@H](Cc2ccccc2)C(=O)N[C@H](Cc2ccccc2)CNC1=O

Ki [1]: 3980 nM
Compound: NC(=O)[C@@H]1CNC(=O)CCC(=O)N[C@@H](Cc2c[nH]c3ccccc23)C(=O)N[C@@H](Cc2ccccc2)C(=O)N1 (Trp-Phe-[Dap]-NH2; linker N-3 via Suc)

Ki [1]: 3.16 nM
Compound: O=C1CCC(=O)N[C@@H](Cc2c[nH]c3ccccc23)C(=O)N[C@@H](Cc2ccccc2)C(=O)N[C@H](Cc2c[nH]c3ccccc23)CN1

Ki [1]: 316 nM
Compound: O=C1CCCNC(=O)[C@@H](Cc2ccccc2)NC(=O)[C@H](Cc2ccccc2)NC(=O)[C@H](Cc2c[nH]c3ccccc23)N1

Ki [1]: 316 nM
Compound: C=CCOC(=O)[C@@H]1CC(=O)N[C@@H](Cc2c[nH]c3ccccc23)C(=O)N[C@@H](Cc2ccccc2)C(=O)N[C@H](Cc2ccc(Cl)c(Cl)c2)C(=O)N1

Ki [1]: 0.158 nM
Compound: O=C1C[C@@H](N2CCOCC2)C(=O)NC[C@@H](Cc2ccccc2)NC(=O)[C@H](Cc2ccccc2)NC(=O)[C@H](Cc2c[nH]c3ccccc23)N1
